In brackets after ≈: the same amount, converted by molar mass.
Tests used:
[1] = system: Staphylococcus aureus; assay: Antibacterial activity against methicillin-resistant Staphylococcus aureus NRS384 infected in Swiss mouse; format: functional
Procedure, shortened: (§1)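 Murine lethal systemic infection by intraperitoneal MRSA challenge. A single subcutaneous dose was given 5 min after infection.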

[2] = system: Staphylococcus aureus; assay: Antibacterial activity against methicillin-resistant Staphylococcus aureus NRS382 infected in Swiss mouse; format: functional; procedure, shortened: as §1
[3] = system: Staphylococcus aureus; assay: Antibacterial activity against methicillin-resistant Staphylococcus aureus NRS385 infected in Swiss mouse; format: functional; procedure, shortened: as §1
[4] = system: Staphylococcus aureus; assay: Antibacterial activity against methicillin-resistant Staphylococcus aureus; format: functional
[5] = system: Staphylococcus epidermidis; assay: Antibacterial activity against methicillin-resistant Staphylococcus epidermidis; format: functional
[6] = system: Staphylococcus haemolyticus; assay: Antibacterial activity against methicillin-resistant Staphylococcus haemolyticus; format: functional
[7] = system: Staphylococcus aureus; assay: Antibacterial activity against community acquired methicillin-resistant Staphylococcus aureus; format: functional
[8] = system: Staphylococcus aureus; assay: Antibacterial activity against methicillin-susceptible Staphylococcus aureus; format: functional
[9] = target: T1, Enoyl-[acyl-carrier-protein] reductase [NADPH] FabI (Staphylococcus aureus, UniProt Q6GI75); assay: Inhibition of Staphylococcus aureus recombinant FabI using trans-2-octenoyl N-acetylcysteamine thioester as substrate preincubated for 60 mins
T1 sequence (Q6GI75 whole entry): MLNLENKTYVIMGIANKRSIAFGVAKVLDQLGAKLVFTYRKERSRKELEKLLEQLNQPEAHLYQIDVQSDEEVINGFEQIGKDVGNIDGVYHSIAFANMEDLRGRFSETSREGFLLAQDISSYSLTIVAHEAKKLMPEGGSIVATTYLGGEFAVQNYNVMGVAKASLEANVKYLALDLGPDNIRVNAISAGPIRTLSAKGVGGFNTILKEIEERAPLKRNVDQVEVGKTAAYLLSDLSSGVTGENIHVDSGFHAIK
Procedure, shortened: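 Recombinant S. aureus FabI (2 nM) in 50 mM ADA pH 6.5, 1 mM DTT, 0.006% Triton X-100, 50 mM NaCl. Preincubated 60 min at room temperature with 40 μM NADPH, 10 μM NADP+ and inhibitor in DMSO. Reaction started with 100 μM t-o-NAC. Inhibition versus untreated samples; IC50 by Langmuir fit.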

[10] = system: Staphylococcus aureus; assay: Antibacterial activity against Staphylococcus aureus CIP54.146 after 18 hrs by broth microdilution method; format: functional; conditions: CIP54.146, 18 h
Procedure, shortened: (§2)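 CLSI broth microdilution with serial 2-fold dilutions from 0.06 to 64 μg/mL. Cation-adjusted Mueller–Hinton broth, inoculum 5 × 10^5 CFU/mL, incubated at 35 °C for 18 h. MIC taken as the lowest concentration with no visible growth.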

[11] = system: Streptococcus pneumoniae; assay: Antibacterial activity against Streptococcus pneumoniae D39 after 18 hrs by broth microdilution method; format: functional; conditions: D39, 18 h
Procedure, shortened: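 CLSI broth microdilution with 2-fold dilutions from 0.06 to 64 μg/mL. Cation-adjusted Mueller–Hinton broth with 2.5% lysed horse blood, inoculum 5 × 10^5 CFU/mL, grown at 35 °C for 18 h in 5% CO2. MIC is the lowest concentration showing no visible growth.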

[12] = system: Enterococcus faecalis; assay: Antibacterial activity against Enterococcus faecalis ATCC 29212 after 18 hrs by broth microdilution method; format: functional; conditions: ATCC 29212, 18 h; procedure, shortened: as §2
[13] = system: Escherichia coli; assay: Antibacterial activity against Escherichia coli C7 after 18 hrs by broth microdilution method; format: functional; conditions: C7, 18 h
[14] = Cytotoxicity against human HepG2 cells; format: cell-based; conditions: read-out: ED50 (the source's name)
[15] = system: Escherichia coli; assay: Antibacterial activity against Escherichia coli; format: functional
[16] = system: Moraxella catarrhalis; assay: Antibacterial activity against Moraxella catarrhalis; format: functional
[17] = system: Neisseria meningitidis; assay: Antibacterial activity against Neisseria meningitidis; format: functional
[18] = system: Neisseria gonorrhoeae; assay: Antibacterial activity against Neisseria gonorrhoeae; format: functional
[19] = system: Haemophilus influenzae; assay: Antibacterial activity against Haemophilus influenzae; format: functional
[20] = system: Proteus mirabilis; assay: Antibacterial activity against Proteus mirabilis; format: functional

Compound: CN[C@H](CC(C)C)C(=O)N[C@H]1C(=O)N[C@@H](CC(N)=O)C(=O)N[C@H]2C(=O)N[C@H]3C(=O)N[C@H](C(=O)N[C@H](C(=O)O)c4cc(O)cc(O)c4-c4cc3ccc4O)[C@H](O)c3ccc(c(Cl)c3)Oc3cc2cc(c3O[C@@H]2O[C@H](CO)[C@@H](O)[C@H](O)[C@H]2O[C@H]2C[C@](C)(N)[C@H](O)[C@H](C)O2)Oc2ccc(cc2Cl)[C@H]1O [VANCOMYCIN]
- ED50 [1]: 9.4 mg/kg
- ED50 [2]: 6 mg/kg
- ED50 [3]: 5 mg/kg

Compound: CC(=O)NC[C@H]1CN(c2ccc(N3CCOCC3)c(F)c2)C(=O)O1 [LINEZOLID]
- MIC90 [4]: ≥ 16 µg/mL
- MIC90 [5]: 1 µg/mL (≈ 2.96 µM)
- MIC90 [6]: 1 µg/mL (≈ 2.96 µM)
- MIC90 [7]: 2 µg/mL (≈ 5.93 µM)
- MIC90 [8]: 2 µg/mL (≈ 5.93 µM)

Compound: CCc1ccc(Oc2ccc(C(=O)N3CCNC(=O)C3)cc2F)c(O)c1
- IC50 [9]: 28 nM
- MIC [10]: 1 µg/mL (≈ 2.79 µM)
- MIC [11]: > 32 µg/mL
- MIC [12]: > 32 µg/mL
- MIC [13]: 8 µg/mL (≈ 22.3 µM)
- CC50 [14]: > 32 µg/mL

Compound: C[C@H]1COc2c(N3CCN(C)CC3)c(F)cc3c(=O)c(C(=O)O)cn1c23.C[C@H]1COc2c(N3CCN(C)CC3)c(F)cc3c(=O)c(C(=O)O)cn1c23.O [LEVOFLOXACIN]
- MIC90 [15]: ≥ 16 µg/mL
- MIC90 [16]: 0.03 µg/mL
- MIC90 [17]: ≤ 8 ng/mL
- MIC90 [18]: 0.5 µg/mL
- MIC90 [19]: 0.03 µg/mL
- MIC90 [20]: 0.06 µg/mL

Reference: ChEMBL document CHEMBL2176870 (J Med Chem, 2012)
